This note sets out measurements from ChEMBL document CHEMBL4342411, “Novel multitarget 5-arylidenehydantoins with arylpiperazinealkyl fragment: Pharmacological evaluation and investigation of cytotoxicity and metabolic stability” (Bioorg Med Chem, 2019).

Sequence of 5-hydroxytryptamine receptor 7 (P34969 whole entry): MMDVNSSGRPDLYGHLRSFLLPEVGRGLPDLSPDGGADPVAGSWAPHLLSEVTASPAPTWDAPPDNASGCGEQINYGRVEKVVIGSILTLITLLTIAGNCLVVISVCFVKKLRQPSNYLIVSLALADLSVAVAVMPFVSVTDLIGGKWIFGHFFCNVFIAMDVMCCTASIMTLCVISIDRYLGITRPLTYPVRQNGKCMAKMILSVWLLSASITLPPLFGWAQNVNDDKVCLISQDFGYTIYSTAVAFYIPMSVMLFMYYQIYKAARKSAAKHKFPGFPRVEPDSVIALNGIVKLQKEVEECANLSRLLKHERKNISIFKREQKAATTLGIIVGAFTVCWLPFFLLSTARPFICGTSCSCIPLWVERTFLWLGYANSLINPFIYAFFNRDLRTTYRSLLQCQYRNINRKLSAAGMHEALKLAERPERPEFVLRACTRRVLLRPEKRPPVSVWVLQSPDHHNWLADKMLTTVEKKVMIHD

The target of the first assay is 5-hydroxytryptamine receptor 6 (Homo sapiens) (UniProt P50406). Description: Displacement of [3H]-LSD from human recombinant 5-HT6 receptor expressed in CHO cells at 10^-6 M incubated for 60 mins by microbeta2 scintillation counter relative to control. The format is cell-based.
Sequence of 5-hydroxytryptamine receptor 6 (Homo sapiens) (P50406 whole entry): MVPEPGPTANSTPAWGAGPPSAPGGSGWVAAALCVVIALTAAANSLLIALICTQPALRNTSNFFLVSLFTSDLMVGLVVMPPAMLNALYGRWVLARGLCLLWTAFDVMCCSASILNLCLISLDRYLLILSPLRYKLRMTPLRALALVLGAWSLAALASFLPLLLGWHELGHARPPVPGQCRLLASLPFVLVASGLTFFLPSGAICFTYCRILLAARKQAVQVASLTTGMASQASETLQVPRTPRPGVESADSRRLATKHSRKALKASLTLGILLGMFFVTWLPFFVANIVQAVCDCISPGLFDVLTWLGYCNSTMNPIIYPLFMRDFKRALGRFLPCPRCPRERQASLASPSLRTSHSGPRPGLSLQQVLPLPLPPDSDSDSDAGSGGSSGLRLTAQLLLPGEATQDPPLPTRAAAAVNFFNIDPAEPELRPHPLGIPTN
Conditions: not given
A digest of the protocol: (§1)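 Radioligand displacement from recombinant human receptor membranes, tested at two final concentrations (10^-6 and 10^-7 M), with scintillation counting. Results were expressed as percent inhibition of specific binding.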
Take `COc1ccc(/C=C2\NC(=O)N(CCCN3CCN(c4ncccn4)CC3)C2=O)cc1OC1CCCC1`: the inhibition worked out at 23%.
The same measure, in the same setting: with `COc1ccc(/C=C2\NC(=O)N(CCCCN3CCN(c4ncccn4)CC3)C2=O)cc1OC1CCCC1` the figure was 8%.
Still for that read-out and setting: with `COc1ccc(/C=C2\NC(=O)N(CCCN3CCN(c4cccc(Cl)c4Cl)CC3)C2=O)cc1OC` the figure was 72%.
On the same count and under the same terms, for `COc1ccc(/C=C2\NC(=O)N(CCCN3CCN(c4cccc(Cl)c4Cl)CC3)C2=O)cc1OC1CCCC1` the value was 70%.

In a further assay the target is 3',5'-cyclic-AMP phosphodiesterase 4B (Homo sapiens) (UniProt Q07343). In words: Inhibition of human recombinant full length N-terminal GST-tagged PDE4B1 expressed in baculovirus infected Sf9 cells at 10^-5 M using cAMP as substrate incubated for 20 mins followed by substrate addition by luciferase assay relative to control.
Sequence of 3',5'-cyclic-AMP phosphodiesterase 4B (Homo sapiens) (Q07343 whole entry): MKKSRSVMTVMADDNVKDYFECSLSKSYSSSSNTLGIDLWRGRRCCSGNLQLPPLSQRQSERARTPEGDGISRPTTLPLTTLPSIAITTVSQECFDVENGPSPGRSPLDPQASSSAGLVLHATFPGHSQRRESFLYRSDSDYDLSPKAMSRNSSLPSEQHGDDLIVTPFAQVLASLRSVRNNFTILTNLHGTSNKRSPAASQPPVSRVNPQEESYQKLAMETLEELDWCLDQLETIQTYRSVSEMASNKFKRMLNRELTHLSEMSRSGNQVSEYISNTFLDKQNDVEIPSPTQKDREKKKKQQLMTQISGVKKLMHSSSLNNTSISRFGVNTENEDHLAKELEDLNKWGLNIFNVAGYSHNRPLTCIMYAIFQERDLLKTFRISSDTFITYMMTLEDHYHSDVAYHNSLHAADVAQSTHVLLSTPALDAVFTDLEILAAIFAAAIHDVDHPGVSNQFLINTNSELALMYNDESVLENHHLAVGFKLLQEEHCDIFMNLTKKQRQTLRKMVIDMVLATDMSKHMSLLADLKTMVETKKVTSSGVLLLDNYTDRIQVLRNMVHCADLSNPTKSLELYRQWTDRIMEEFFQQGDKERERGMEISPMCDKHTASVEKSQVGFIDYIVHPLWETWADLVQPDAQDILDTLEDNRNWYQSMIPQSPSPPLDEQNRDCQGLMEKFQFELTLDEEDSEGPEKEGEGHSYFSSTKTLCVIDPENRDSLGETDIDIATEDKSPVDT
Conditions: not given
As for `COc1ccc(/C=C2\NC(=O)N(CCCN3CCN(c4ncccn4)CC3)C2=O)cc1OC1CCCC1`, the inhibition stood at 9%.
Same read-out and setting: for `COc1ccc(/C=C2\NC(=O)N(CCCCN3CCN(c4ncccn4)CC3)C2=O)cc1OC1CCCC1` the value was 10%.
Same read-out and setting: for `COc1ccc(/C=C2\NC(=O)N(CCCN3CCN(c4cccc(Cl)c4Cl)CC3)C2=O)cc1OC` the value was 5%.
Still for that read-out and setting: for `COc1ccc(/C=C2\NC(=O)N(CCCN3CCN(c4cccc(Cl)c4Cl)CC3)C2=O)cc1OC1CCCC1` the value was 3%.

The target of a further assay is T1, 5-hydroxytryptamine receptor 1A (Homo sapiens, UniProt P08908).
T1 sequence (P08908 whole entry): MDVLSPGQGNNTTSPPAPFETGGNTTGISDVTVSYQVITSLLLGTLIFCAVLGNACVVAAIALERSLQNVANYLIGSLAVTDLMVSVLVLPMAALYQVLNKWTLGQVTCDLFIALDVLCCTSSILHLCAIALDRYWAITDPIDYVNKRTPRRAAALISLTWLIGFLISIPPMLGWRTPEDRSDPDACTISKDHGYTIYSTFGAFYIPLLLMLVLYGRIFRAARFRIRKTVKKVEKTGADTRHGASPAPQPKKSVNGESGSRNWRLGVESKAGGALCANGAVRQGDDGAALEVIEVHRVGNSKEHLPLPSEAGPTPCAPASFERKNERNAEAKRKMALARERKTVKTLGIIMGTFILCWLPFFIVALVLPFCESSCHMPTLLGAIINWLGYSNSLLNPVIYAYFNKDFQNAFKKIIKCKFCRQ
In words: Displacement of [3H]-8-OH-DPAT from human recombinant 5-HT1A receptor expressed in HEK293 cells incubated for 60 mins by microbeta2 scintillation counter. It is filed as cell-based.
Conditions: not given
With `COc1ccc(/C=C2\NC(=O)N(CCCN3CCN(c4ncccn4)CC3)C2=O)cc1OC1CCCC1`, the Ki amounted to 85 nM.
The same measure, in the same setting: with `COc1ccc(/C=C2\NC(=O)N(CCCCN3CCN(c4ncccn4)CC3)C2=O)cc1OC1CCCC1` the figure was 64 nM.
On the same count and under the same terms, with `COc1ccc(/C=C2\NC(=O)N(CCCN3CCN(c4cccc(Cl)c4Cl)CC3)C2=O)cc1OC` the figure was 53 nM; with `COc1ccc(/C=C2\NC(=O)N(CCCN3CCN(c4cccc(Cl)c4Cl)CC3)C2=O)cc1OC1CCCC1`, over 1000 nM.

The next assay concerns the target 5-hydroxytryptamine receptor 7 (Homo sapiens, UniProt P34969). Description: biochemical. It is filed as cell-based, CHO.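 Further: radioligand displacement of [3H]-LSD binding to recombinant human 5-HT7 receptor in CHO cells, 60 min incubation, read by scintillation counting.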
Conditions: not given
`COc1ccc(/C=C2\NC(=O)N(CCCN3CCN(c4ncccn4)CC3)C2=O)cc1OC1CCCC1` yielded a Ki of over 1000 nM.
Same read-out and setting: for `COc1ccc(/C=C2\NC(=O)N(CCCCN3CCN(c4ncccn4)CC3)C2=O)cc1OC1CCCC1` the value was 298 nM; for `COc1ccc(/C=C2\NC(=O)N(CCCN3CCN(c4cccc(Cl)c4Cl)CC3)C2=O)cc1OC`, 22 nM.
On the same count and under the same terms, for `COc1ccc(/C=C2\NC(=O)N(CCCN3CCN(c4cccc(Cl)c4Cl)CC3)C2=O)cc1OC1CCCC1` the value was 380 nM.

The next assay has as its target 5-hydroxytryptamine receptor 6 (Homo sapiens) (UniProt P50406). In words: Displacement of [3H]-LSD from human recombinant 5-HT6 receptor expressed in CHO cells at 10^-7 M incubated for 60 mins by microbeta2 scintillation counter relative to control.
Conditions: not given
It is filed as cell-based. A digest of the protocol: as §1
Turning to `COc1ccc(/C=C2\NC(=O)N(CCCN3CCN(c4ncccn4)CC3)C2=O)cc1OC1CCCC1`, the inhibition was determined as 0%.
The same measure, in the same setting: with `COc1ccc(/C=C2\NC(=O)N(CCCCN3CCN(c4ncccn4)CC3)C2=O)cc1OC1CCCC1` the figure was 0%; with `COc1ccc(/C=C2\NC(=O)N(CCCN3CCN(c4cccc(Cl)c4Cl)CC3)C2=O)cc1OC`, 0%.
The same measure, in the same setting: for `COc1ccc(/C=C2\NC(=O)N(CCCN3CCN(c4cccc(Cl)c4Cl)CC3)C2=O)cc1OC1CCCC1` the value was 0%.

In a further assay the target is 5-hydroxytryptamine receptor 2A (Homo sapiens) (UniProt P28223).
Sequence of 5-hydroxytryptamine receptor 2A (Homo sapiens) (P28223 whole entry): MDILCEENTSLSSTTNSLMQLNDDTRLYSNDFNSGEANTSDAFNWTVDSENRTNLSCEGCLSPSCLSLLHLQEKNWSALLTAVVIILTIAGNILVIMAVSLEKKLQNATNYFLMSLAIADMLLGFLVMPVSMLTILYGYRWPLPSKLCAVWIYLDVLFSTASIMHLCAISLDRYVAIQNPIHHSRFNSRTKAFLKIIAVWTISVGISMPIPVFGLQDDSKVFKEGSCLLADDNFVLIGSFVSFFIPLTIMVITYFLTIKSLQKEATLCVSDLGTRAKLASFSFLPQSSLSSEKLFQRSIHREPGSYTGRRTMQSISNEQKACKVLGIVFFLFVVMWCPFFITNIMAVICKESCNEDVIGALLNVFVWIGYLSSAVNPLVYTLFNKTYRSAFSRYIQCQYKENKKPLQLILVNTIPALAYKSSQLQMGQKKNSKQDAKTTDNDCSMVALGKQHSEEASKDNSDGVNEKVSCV
Assay: not given
The settings on record: HEK293, at 1 µM.
In turn, `COc1ccc(/C=C2\NC(=O)N(CCCN3CCN(c4ncccn4)CC3)C2=O)cc1OC1CCCC1` showed an inhibition of 89%.
In turn, `COc1ccc(/C=C2\NC(=O)N(CCCCN3CCN(c4ncccn4)CC3)C2=O)cc1OC1CCCC1` yielded an inhibition of 78%.
On the same count and under the same terms, with `COc1ccc(/C=C2\NC(=O)N(CCCN3CCN(c4cccc(Cl)c4Cl)CC3)C2=O)cc1OC` the figure was 97%.
Still for that read-out and setting: for `COc1ccc(/C=C2\NC(=O)N(CCCN3CCN(c4cccc(Cl)c4Cl)CC3)C2=O)cc1OC1CCCC1` the value was 96%.

The target is the same in a further assay.
Assay: not given
The settings on record: HEK293, at 0.1 µM.
In turn, `COc1ccc(/C=C2\NC(=O)N(CCCN3CCN(c4ncccn4)CC3)C2=O)cc1OC1CCCC1` showed an inhibition of 33%.
Same read-out and setting: with `COc1ccc(/C=C2\NC(=O)N(CCCCN3CCN(c4ncccn4)CC3)C2=O)cc1OC1CCCC1` the figure was 19%.
As to `COc1ccc(/C=C2\NC(=O)N(CCCN3CCN(c4cccc(Cl)c4Cl)CC3)C2=O)cc1OC`, the inhibition came out at 61%.
The same measure, in the same setting: for `COc1ccc(/C=C2\NC(=O)N(CCCN3CCN(c4cccc(Cl)c4Cl)CC3)C2=O)cc1OC1CCCC1` the value was 27%.
